Reference: ChEMBL document CHEMBL3994606, “Ring-opened tetrahydro-γ-carbolines display cytotoxicity and selectivity with histone deacetylase isoforms” (Eur J Med Chem, 2017)
Active and inactive are the calls of the source. The calls are words filed in the database; no cut-off is given here.

Experiments:
HCT-116 [1] = experiment: Antiproliferative activity against human HCT116 cells after 48 hrs by SRB assay; format: functional; settings: HCT-116, 48 h
Summary of the method: (§1)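 Cells seeded at 3-5 x 10³ cells/well. A T0 plate was fixed with 10% TCA at drug addition, and the rest were incubated 48 h with compound or DMSO, then TCA-fixed and stained with 0.4% SRB in 1% AcOH. Dye was extracted with 10 mM trizma base and read at 515 nm.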

PC-3 = experiment: Antiproliferative activity against human PC3 cells after 48 hrs by SRB assay; format: functional; settings: PC-3, 48 h; summary of the method: as §1
A549 = experiment: Antiproliferative activity against human A549 cells after 48 hrs by SRB assay; format: functional; settings: A549, 48 h; summary of the method: as §1
HCT-116 [2] = experiment: Anticlonogenic activity against human HCT116 cells after 24 hrs by crystal violet staining-based assay; format: functional, cell-based
Summary of the method: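 Cells exposed to a range of concentrations or DMSO vehicle for 24 h, washed, trypsinized and replated at 500 cells/well; after 14 days colonies were fixed and stained with 0.5% crystal violet in 70% EtOH. Colonies of more than 50 cells were counted, and survival fraction was taken relative to DMSO control.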

Histone deacetylase 1 = Histone deacetylase 1 (Homo sapiens, UniProt Q13547); experiment: Inhibition of full length human recombinant C-terminal FLAG-His-tagged HDAC1 expressed in Sf21 cells using RHKK(Ac) as substrate after 60 mins by fluorimetric method
Histone deacetylase 2 = Histone deacetylase 2 (Homo sapiens, UniProt Q92769); experiment: Inhibition of full length human recombinant C-terminal GST-tagged HDAC2 expressed in insect cells using RHKK(Ac) as substrate after 60 mins by fluorimetric method
[3] = molecular target: T1, Protein deacetylase HDAC6 (Homo sapiens, UniProt Q9UBN7); experiment: Inhibition of full length human recombinant N-terminal GST-tagged HDAC6 expressed in Sf9 cells using RHKK(Ac) as substrate after 90 mins by fluorimetric method
T1 sequence (Q9UBN7 whole entry): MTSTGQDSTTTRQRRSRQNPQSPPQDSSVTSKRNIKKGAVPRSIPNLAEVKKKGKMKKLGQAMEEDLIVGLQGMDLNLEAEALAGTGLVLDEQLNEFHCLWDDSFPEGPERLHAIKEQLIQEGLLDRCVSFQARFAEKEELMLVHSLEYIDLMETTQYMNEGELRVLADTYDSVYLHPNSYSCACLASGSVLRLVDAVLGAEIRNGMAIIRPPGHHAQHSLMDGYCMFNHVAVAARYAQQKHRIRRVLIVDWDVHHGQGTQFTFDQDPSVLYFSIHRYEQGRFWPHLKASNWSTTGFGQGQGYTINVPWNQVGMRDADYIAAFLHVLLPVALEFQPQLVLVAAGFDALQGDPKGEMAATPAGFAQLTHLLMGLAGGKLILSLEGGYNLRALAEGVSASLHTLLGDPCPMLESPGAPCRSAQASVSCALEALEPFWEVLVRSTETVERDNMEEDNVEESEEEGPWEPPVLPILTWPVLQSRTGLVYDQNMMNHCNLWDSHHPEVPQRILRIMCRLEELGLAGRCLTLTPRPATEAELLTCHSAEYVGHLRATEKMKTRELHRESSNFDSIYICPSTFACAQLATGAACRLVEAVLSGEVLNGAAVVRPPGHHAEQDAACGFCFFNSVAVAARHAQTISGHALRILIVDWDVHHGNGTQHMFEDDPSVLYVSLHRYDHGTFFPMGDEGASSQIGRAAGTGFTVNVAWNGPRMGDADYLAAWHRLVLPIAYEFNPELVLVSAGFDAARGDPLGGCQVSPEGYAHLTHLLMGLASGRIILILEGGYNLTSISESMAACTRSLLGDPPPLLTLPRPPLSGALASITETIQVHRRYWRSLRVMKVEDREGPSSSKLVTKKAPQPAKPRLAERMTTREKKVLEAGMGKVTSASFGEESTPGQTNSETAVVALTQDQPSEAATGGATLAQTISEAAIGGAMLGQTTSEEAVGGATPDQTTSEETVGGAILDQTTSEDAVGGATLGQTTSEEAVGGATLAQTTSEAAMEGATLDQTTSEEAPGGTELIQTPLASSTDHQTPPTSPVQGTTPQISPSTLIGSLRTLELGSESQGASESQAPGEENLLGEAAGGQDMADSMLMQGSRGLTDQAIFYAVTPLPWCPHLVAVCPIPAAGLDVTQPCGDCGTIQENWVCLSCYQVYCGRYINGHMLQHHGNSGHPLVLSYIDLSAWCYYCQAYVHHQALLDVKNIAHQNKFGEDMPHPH

Homo sapiens [4] = organism: Homo sapiens; experiment: Selectivity ratio of IC50 for full length human recombinant C-terminal FLAG-His-tagged HDAC1 to IC50 for full length human recombinant N-terminal GST-tagged HDAC6
Homo sapiens [5] = organism: Homo sapiens; experiment: Selectivity ratio of IC50 for full length human recombinant C-terminal GST-tagged HDAC2 to IC50 for full length human recombinant N-terminal GST-tagged HDAC6
[6] = molecular target: T2, Protein deacetylase HDAC6 (Homo sapiens) (UniProt Q9UBN7); experiment: Inhibition of HDAC6 in human HCT116 cells assessed as upregulation of acetylated tubulin levels at 2.5 uM after 6 hrs by Western blot method; format: cell-based
T2 sequence (whole entry): T1 sequence (Q9UBN7 whole entry)
Summary of the method: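 HCT116 cells treated 6 h with compound, then lysates probed by western blot for acetyl-tubulin, with ECL detection.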

Homo sapiens [7] = organism: Homo sapiens; experiment: Inhibition of class 1 HDAC in human HCT116 cells assessed as upregulation of acetylated histone H3 levels at 2.5 uM after 6 hrs by Western blot method; format: cell-based
HCT-116 [8] = experiment: Cell cycle arrest in human HCT116 cells assessed as accumulation at sub-G1 phase after 48 hrs by propidium iodide staining-based flow cytometric method; format: functional
Summary of the method: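 HCT116 cells treated 48 h, then fixed overnight in 75% EtOH at -20 °C and washed in cold PBS. They were incubated 30 min at room temperature in 0.1 M phosphate-citric acid buffer (pH 7.8) and stained with propidium iodide buffer containing 0.1% Triton X-100 and RNase A. The sub-G1 fraction was measured by flow cytometry.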

HCT-116 [9] = experiment: Induction of apoptosis in human HCT116 cells assessed as increase in cleaved PARP levels at 1.25 to 2.5 uM after 48 hrs Western blot method; format: functional, cell-based
HCT-116 [10] = experiment: Induction of apoptosis in human HCT116 cells assessed as increase in cleaved caspase 3 levels at 1.25 to 2.5 uM after 48 hrs Western blot method; format: functional, cell-based

Chain of Histone deacetylase 2 (Q92769 whole entry): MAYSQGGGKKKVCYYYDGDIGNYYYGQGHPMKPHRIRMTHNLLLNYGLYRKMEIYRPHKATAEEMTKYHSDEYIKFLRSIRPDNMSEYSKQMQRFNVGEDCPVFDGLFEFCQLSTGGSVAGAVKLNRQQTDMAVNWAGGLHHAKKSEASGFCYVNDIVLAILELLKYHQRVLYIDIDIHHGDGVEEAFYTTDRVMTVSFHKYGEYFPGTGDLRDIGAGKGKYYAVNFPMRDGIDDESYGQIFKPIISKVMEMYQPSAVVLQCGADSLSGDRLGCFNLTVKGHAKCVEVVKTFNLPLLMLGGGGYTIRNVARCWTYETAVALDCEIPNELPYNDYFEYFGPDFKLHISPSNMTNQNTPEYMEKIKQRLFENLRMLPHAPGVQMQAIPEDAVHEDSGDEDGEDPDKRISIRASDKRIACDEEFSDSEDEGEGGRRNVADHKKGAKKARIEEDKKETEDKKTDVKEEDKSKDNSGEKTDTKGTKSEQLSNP
Chain of Histone deacetylase 1 (Q13547 whole entry): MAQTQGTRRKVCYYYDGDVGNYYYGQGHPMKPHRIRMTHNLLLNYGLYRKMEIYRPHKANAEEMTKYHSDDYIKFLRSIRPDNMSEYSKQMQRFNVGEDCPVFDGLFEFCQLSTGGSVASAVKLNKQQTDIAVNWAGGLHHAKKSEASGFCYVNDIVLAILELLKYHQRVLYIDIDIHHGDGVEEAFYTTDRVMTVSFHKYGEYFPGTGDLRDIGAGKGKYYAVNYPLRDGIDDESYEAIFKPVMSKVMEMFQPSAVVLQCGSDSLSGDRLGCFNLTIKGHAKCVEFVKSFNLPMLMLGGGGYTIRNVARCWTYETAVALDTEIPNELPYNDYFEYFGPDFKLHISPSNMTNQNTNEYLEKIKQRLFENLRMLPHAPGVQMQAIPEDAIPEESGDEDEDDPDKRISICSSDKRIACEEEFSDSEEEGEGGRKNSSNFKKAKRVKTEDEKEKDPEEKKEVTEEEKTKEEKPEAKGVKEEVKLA

Structure (SMILES) | GI50 (HCT-116 [1]) | GI50 (PC-3) | GI50 (A549) | Activity (HCT-116 [2]) | IC50 (Histone deacetylase 1) | IC50 (Histone deacetylase 2) | IC50 [3] | Ratio IC50 (Homo sapiens [4]) | Ratio IC50 (Homo sapiens [5]) | Acetylated tubulin upregulation (qualitative) [6] | Acetylated histone H3 upregulation (qualitative) (Homo sapiens [7]) | Activity (HCT-116 [8]) | Activity (HCT-116 [9]) | Activity (HCT-116 [10])
CN(C)Cc1cn(S(=O)(=O)c2ccc(/C=C/C(=O)NO)cc2)c2ccccc12 | 520 nM | 790 nM | 1620 nM | Dose-dependent effect | 1930 nM | 970 nM | 16.7 nM | 115 | 58 | Active | inactive | Dose-dependent effect | Active | Active
Cc1c(CN(C)C)c2ccccc2n1S(=O)(=O)c1cccc(/C=C/C(=O)NO)c1 | 500 nM | 1690 nM | 1920 nM | Dose-dependent effect | 1850 nM | 1340 nM | 84.9 nM | 21 | 15 | Active | inactive | Dose-dependent effect | Active | Active
CN(C)C(=O)c1cn(S(=O)(=O)c2cccc(/C=C/C(=O)NO)c2)c2ccccc12 | 2490 nM | > 5000 nM | > 5000 nM | – | 6910 nM | > 10000 nM | 201 nM | 34 | > 49 | – | – | – | – | –
CN(C)Cc1cn(S(=O)(=O)c2cccc(/C=C/C(=O)NO)c2)c2ccccc12 | 540 nM | 1030 nM | 1870 nM | Dose-dependent effect | 1510 nM | 1640 nM | 89.3 nM | 16 | 18 | Active | inactive | Dose-dependent effect | Active | Active
CN(C)C(=O)c1cn(S(=O)(=O)c2ccc(/C=C/C(=O)NO)cc2)c2ccccc12 | 2140 nM | 3100 nM | > 5000 nM | – | 2010 nM | 1460 nM | 10.8 nM | 186 | 135 | – | – | – | – | –
CN1CCc2c(c3ccccc3n2S(=O)(=O)c2cccc(/C=C/C(=O)NO)c2)C1 | 640 nM | 1840 nM | 2450 nM | – | 2700 nM | 3130 nM | 189 nM | 14 | 16 | – | – | – | – | –
Cc1c(CN(C)C)c2ccccc2n1Cc1ccc(C(=O)NO)cc1 | > 5000 nM | > 5000 nM | > 5000 nM | – | 9730 nM | > 10000 nM | 6.17 nM | 1580 | > 1620 | – | – | – | – | –
CN(C)Cc1cn(Cc2ccc(C(=O)NO)cc2)c2ccccc12 | > 5000 nM | 3930 nM | > 5000 nM | – | 7130 nM | 12200 nM | 21.7 nM | 328 | 562 | – | – | – | – | –
CN(C)C(=O)c1cn(Cc2ccc(C(=O)NO)cc2)c2ccccc12 | > 5000 nM | > 5000 nM | > 5000 nM | – | 5720 nM | > 10000 nM | 8.01 nM | 714 | > 1250 | – | – | – | – | –
CN(C)C(=O)c1cn(Cc2ccc(/C=C/C(=O)NO)cc2)c2ccccc12 | 750 nM | 1890 nM | 3330 nM | Dose-dependent effect | 627 nM | 1040 nM | 8.5 nM | 73 | 122 | Active | inactive | Dose-dependent effect | Active | Active
CN1CCc2c(c3ccccc3n2Cc2ccc(/C=C/C(=O)NO)cc2)C1 | 730 nM | 1690 nM | 2680 nM | – | 1600 nM | 1650 nM | 41.8 nM | 38 | 39 | – | – | – | – | –
CN(C)Cc1cn(Cc2ccc(/C=C/C(=O)NO)cc2)c2ccccc12 | 1390 nM | 2550 nM | 3000 nM | – | 2250 nM | 1120 nM | 43.1 nM | 52 | 25 | – | – | – | – | –
Cc1c(CN(C)C)c2ccccc2n1Cc1ccc(/C=C/C(=O)NO)cc1 | 1260 nM | 2080 nM | 3690 nM | – | 2130 nM | 2380 nM | 96.4 nM | 22 | 24 | – | – | – | – | –
